Bioassay records as filed in PubChem BioAssay.
CSN inh: inhibitors of CSN-mediated cullin deneddylation, primary screen, biochemical, fluorescence polarization, uHTS. COP9 signalosome complex subunit 5 (Homo sapiens), Q92905. Purified CSN, SCF-Nedd8-OG deneddylation. inhibition, % at 12.5 µM. 0.38% of 360,000 active. AID 651999, 2013;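 active means pattern-corrected inhibition above about 35%, with an unprinted fluorescence ratio check between 0.5 and 1.5, limit read from the data, passing the limit was not always enough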
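Schedule: reaction 90 min, room temperature / Assay system: HEK293T-derived human Csn5 enzyme / Input: Csn5 at 0.24 nM final / Measure: inhibition of Csn5 cleavage, % / Control set: substrate-only high control, full reaction low control / Technique: fluorescence polarization of the substrate / Buffer or medium: Tris/NaCl/DTT buffer, pH 7.5 / Reagent: SCFSkp2-Nedd8OG substrate at 10 nM final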
Scp1 inh: Scp-1 phosphatase inhibitors, primary screen, biochemical, colorimetric, uHTS. Carboxy-terminal domain RNA polymerase II polypeptide A small phosphatase 1 (Homo …. Recombinant Scp1, phosphopeptide, malachite green phosphate absorbance. inhibition, % at 20 µM. 0.88% of 340,000 active. AID 493091, 2011;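 active means inhibition above about 50% at 20 µM, limit read from the data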
Target sequence (Q9GZU7 76-261 limits assumed): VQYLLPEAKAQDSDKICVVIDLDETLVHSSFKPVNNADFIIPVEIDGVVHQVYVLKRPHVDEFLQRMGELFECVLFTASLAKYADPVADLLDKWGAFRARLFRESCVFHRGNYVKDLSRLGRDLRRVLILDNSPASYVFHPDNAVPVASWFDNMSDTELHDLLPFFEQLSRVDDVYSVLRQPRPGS
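System: SCP-1 catalytic domain; Reagent: Phospho 17-mer peptide substrate; Doses: one concentration, 20 µM, with 1.0% DMSO; Incubation: 45 min room-temperature reaction, 5 min colour, 30 min stabiliser; Signal: Phosphate-binding colour reagent, absorbance read at 630 nm.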
SUMO1-SIM PPI: modulators of SUMO1 protein-protein interactions, primary screen, biochemical, uHTS | SUMO1 binding to a labelled peptide, TR-FRET, 1 h | inhibition, % at 20 µM | 0.33% of 360,000 active; in the data active means inhibition above about 37%
Target sequence (P63165 whole entry, looked up): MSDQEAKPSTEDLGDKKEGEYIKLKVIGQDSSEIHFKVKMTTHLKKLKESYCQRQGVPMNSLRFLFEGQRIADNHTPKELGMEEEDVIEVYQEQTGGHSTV
LMPTP inh: LMPTP phosphatase inhibitors, primary screen, biochemical, fluorescence intensity, uHTS | Low molecular weight phosphotyrosine protein phosphatase (Homo sapiens), P24666 | recombinant LMPTP-A, OMFP fluorogenic substrate | inhibition, % at 20 µM | 0.22% of 360,000 active | AID 651560, 2012;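 active means compounds that cut the enzyme signal by at least half of the control window in the single-dose screen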
Target sequence (P24666 whole entry, looked up): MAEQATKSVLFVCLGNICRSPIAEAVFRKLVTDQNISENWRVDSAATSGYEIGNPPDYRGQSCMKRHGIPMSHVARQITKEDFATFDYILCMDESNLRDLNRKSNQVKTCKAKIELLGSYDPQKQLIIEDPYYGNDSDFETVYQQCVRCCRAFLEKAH
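Material: LMPTP-A; amount: 0.625 nM enzyme; doses: single 20 µM dose; times: reaction 50 min, room temperature, dark; technique: fluorescence intensity of OMFP turnover product; benchmarks: no-enzyme and uninhibited controls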
STEP block: STEP phosphatase inhibitors, primary screen, biochemical, fluorescence intensity, uHTS | Tyrosine-protein phosphatase non-receptor type 5 (Homo sapiens), P54829 | recombinant STEP, OMFP fluorogenic substrate | inhibition, % at 20 µM | 0.25% of 360,000 active;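 active means inhibition at 20 µM, scaled per plate between control wells, above about 37%, limit read from the data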
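Material: STEP (striatal-enriched tyrosine phosphatase) enzyme, cell-free | Medium: 50 mM Bis-Tris pH 6.0 with 2.5 mM DTT and 0.005% Tween 20 | Read-out: Percent inhibition scaled to no-enzyme and uninhibited-enzyme controls, plate-pattern corrected | Signal: Fluorescence read at 480 nm ex / 540 nm em | Times: 20 min reaction, room temperature, in the dark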
DNMT1 block: human DNMT1 methyltransferase inhibitors, primary screen, biochemical, molecular beacon, fluorescence, HinP1I cleavage, uHTS; 0.83% of 360,000 active; DNA (cytosine-5)-methyltransferase 1 (Homo sapiens), P26358; inhibition (reported as % activation of signal), % at 10 µM; in the data active means inhibition above about 50%
Scp1 confirm: Scp-1 phosphatase inhibitors, retest, confirmation, biochemical, colorimetric, single concentration. AID 540281, 2011. shares compounds with Scp1 inh. inhibition, % at 20 µM. recombinant SCP-1 catalytic domain, phosphate release, malachite green absorbance. 61% of 2,500 active
MG interference: colorimetric readout interference by compounds, confirmation, artefact control for Scp-1 inhibitor project, biochemical, single concentration; shares compounds with Scp1 inh; Colorimetric interference counterscreen, malachite green absorbance 630 nm; apparent inhibition (interference), % at 20 µM; 2,500 tested, under 10 active;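 further: compounds added after enzyme reaction finished so only phosphate colour detection is probed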
Scp-1 Tm shift: Scp-1 binding by thermal shift, confirmation, orthogonal assay for Scp-1 inhibitor project, biophysical, differential scanning fluorimetry. shares compounds with Scp1 inh. Recombinant SCP1, Sypro Orange thermal shift Tm. thermal shift relative to vanadate control, % at 40 µM. 25% of 1,500 active. AID 540329, 2011;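 active means substances whose mean melting-temperature shift, as a percentage of the reference inhibitor's shift, reaches about 5.3%, limit read from the data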
Of the large screens only hits and unclear results are named; the others gave an inactive call (follow-up assays come after a bar, where shown). Only some compounds are listed: those with a hit (about 2% of all), similar ones and a draw of the others.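 How the source made its calls, unless noted: active means inhibition of at least 30% at 20 µM; inactive means the rest.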

Cc1cc(C)cc(NC(=O)CN2C(=O)COc3ccc(S(=O)(=O)N4CCCC4)cc32)c1	none
N#Cc1ccsc1NC(=O)COC(=O)CCS(=O)(=O)c1ccccc1	Scp1 inh 50.2 | Scp1 confirm 68.6 | MG interference inactive | Scp-1 Tm shift 5.7
O=C(COc1ccccc1[N+](=O)[O-])Nc1cccc(S(=O)(=O)NC2=NCCCCC2)c1	Scp1 inh 62 | Scp1 confirm 74 | MG interference inactive | Scp-1 Tm shift inactive
CN(C)NC1=CC(=[N+]2CCCC2)CC(C)(C)C1	none
CCc1ccccc1NC(=O)CCS(=O)(=O)c1ccc(OC)cc1	Scp1 inh 55 | Scp1 confirm 48 | MG interference inactive | Scp-1 Tm shift inactive
COc1ccc(NC(=O)COc2ccccc2)cc1NC(=O)c1ccco1	none
Cc1cc(NC(=O)CCC(=O)N(Cc2ccco2)C2(C(=O)NC3CCCCC3)CCCCC2)no1	none
CCn1cc(C(=O)NCc2ccccc2)c(=O)c2cc(F)c(N3CCN(C(=O)c4ccco4)CC3)cc21	none
C=CCNC(=O)CSCc1ccc(Br)cc1	none
CCOC(=O)c1cccc(NC(=S)N2CCN(c3ncc4c(=O)c(C(=O)O)cn(CC)c4n3)CC2)c1	LMPTP inh 70
COc1ccc(Cn2c(C)nc3c(c(=O)c4ccccc4n3C)c2=O)cc1	none
O=C(COc1ccc2oc(-c3ccco3)cc(=O)c2c1)N1CCCCC1	Scp1 inh 59.5 | Scp1 confirm 44.1 | MG interference inactive | Scp-1 Tm shift inactive
CCCCOC(=O)c1ccc(NC(=S)N2CCN(c3ncc4c(=O)c(C(=O)O)cn(CC)c4n3)CC2)cc1	none
CCn1nnnc1SCC(=O)Nc1nc(C)c(C)s1	none
N/C(=N/OC(=O)c1cccc([N+](=O)[O-])c1)c1cccc([N+](=O)[O-])c1	Scp1 inh 95 | Scp1 confirm 75 | MG interference inactive | Scp-1 Tm shift 6.6
CCOc1ccc(Cl)cc1/C=N/NC(=O)c1ccccc1	none
CCCc1ccc(C(=O)NC(=O)c2ccccc2O)cc1	Scp1 inh 67, STEP block 48 | Scp1 confirm 89 | MG interference inactive | Scp-1 Tm shift inactive
COc1cccc(CNC(=O)CCc2nc3cc(S(=O)(=O)N4CCOCC4)ccc3n2C)c1	none
Cc1cccc(OCC(=O)NCC(=O)N=Nc2c(O)[nH]c3ccc([N+](=O)[O-])cc23)c1	Scp1 inh 59.0 | Scp1 confirm inactive | MG interference inactive
COc1ccccc1CNC(=O)CN(C)S(=O)(=O)c1ccc2c(c1)c(=O)n(C)c(=O)n2C	none
COc1ccc(-c2ccc(/C=N/NC(=O)c3cccnc3)o2)c([N+](=O)[O-])c1	Scp1 inh 96, LMPTP inh 53 | Scp1 confirm 82 | MG interference inactive | Scp-1 Tm shift inactive
O=C(COc1ccc2oc(-c3ccccc3)cc(=O)c2c1)NCc1ccco1	Scp1 inh 81.7 | Scp1 confirm 58.8 | MG interference inactive | Scp-1 Tm shift inactive
